From ChEMBL document CHEMBL4196013, “Ridaifen-F conjugated with cell-penetrating peptides inhibits intracellular proteasome activities and induces drug-resistant cell death” (Eur J Med Chem, 2018)
The source made the active and inactive calls. The rule behind the calls is not given here. Peptide text beside a SMILES is read from it. * marks the point of attachment. X1 = CCC(=C(c1ccc(OCCN2CCCCCC2)cc1)c1ccc(OCCN2CCCCCC2)cc1)c1cccc(C(=O)*)c1

Columns and labels:
[1] = biological target: T1, Proteasome Macropain subunit MB1 (Homo sapiens, UniProt P28074); assay: Inhibition of chymotrypsin-like activity of human 26S proteasome using Suc-LLVY-MCA as substrate measured for 1 hr by fluorescence assay
T1 sequence (P28074 whole entry): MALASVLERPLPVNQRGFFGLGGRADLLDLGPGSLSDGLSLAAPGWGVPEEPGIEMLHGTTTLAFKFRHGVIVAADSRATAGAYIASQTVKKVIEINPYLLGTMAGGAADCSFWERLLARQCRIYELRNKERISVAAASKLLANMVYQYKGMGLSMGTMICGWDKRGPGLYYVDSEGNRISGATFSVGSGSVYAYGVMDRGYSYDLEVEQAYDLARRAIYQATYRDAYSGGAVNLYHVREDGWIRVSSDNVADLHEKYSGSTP
How it was run: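 Purified 26S proteasome with 50 µM fluorogenic substrate in 50 mM HEPES pH 7.5, 40 mM KCl, 5 mM MgCl₂, BSA, 0.5 mM ATP, 1 mM DTT. Inhibitor range 0.1–40 µM. AMC fluorescence monitored 1 h at 37 °C. IC₅₀ from inhibition curves; n = 3.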

[2] = biological target: T1, Proteasome Macropain subunit MB1; assay: Inhibition of chymotrypsin-like activity of human 20S proteasome using Suc-LLVY-MCA as substrate measured for 1 hr by fluorescence assay
How it was run: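 Purified human 20S proteasome with 50 µM fluorogenic substrate in 25 mM HEPES pH 8.0, 0.5 mM EDTA, 0.03% SDS. Inhibitor range 0.1–10 µM, with the table footnote giving 0.5–8 µM. IC₅₀ from inhibition curves; n = 3.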

[3] = biological target: T1, Proteasome Macropain subunit MB1; assay: Inhibition of chymotrypsin-like activity of 26S proteasome in human RPMI8226 cells using […] as substrate after 24 to 48 hrs by luminescence-based assay; type: cell-based
How it was run: (§1)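 Intracellular proteasome assay. Cells seeded in triplicate at 5 × 10³ cells/well and incubated 24 or 48 h with 0.1–10 µM inhibitor, 0.5% final DMSO. Proteasome-Glo reagent with aminoluciferin-linked peptide substrates lyses the cells; luminescence read after 15 min. IC₅₀ taken from inhibition curves.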

KMS-11 [4] = assay: Cytotoxicity against human KMS11 cells at 10 uM by CellTiter-Glo assay; type: functional, cell-based; settings: TDE = time-dependent effect
How it was run: (§2)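 Cells cultured with each compound at 10 µM, with viability followed over time by ATP assay. Mock-treated cells define 100%; values are means of three independent experiments.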

RPMI-8226 [5] = assay: Cytotoxicity against human RPMI8226 cells assessed as reduction in cell viability at 10 uM after 2 to 48 hrs by CellTiter-Glo assay; type: functional, cell-based; how it was run: as §2
RPMI-8226 [6] = assay: Cytotoxicity against human RPMI8226 cells after 24 to 48 hrs by CellTiter-Glo assay; type: functional
How it was run: (§3)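 RPMI8226 or KMS-11 cells seeded in triplicate wells at 5 × 10² cells/well and exposed to 0.1–10 µM compound (DMSO) for 24 or 48 h. Survival read as cellular ATP level; Cyt₅₀ derived from concentration–survival curves.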

[7] = biological target: T1, Proteasome Macropain subunit MB1; assay: Inhibition of chymotrypsin-like activity of human 26S proteasome using Z-LLE-MCA as substrate measured for 1 hr in presence of ATPgammaS by fluorescence assay
KMS-11 [8] = assay: Cytotoxicity against human KMS11 cells after 24 to 48 hrs by CellTiter-Glo assay; type: functional; how it was run: as §3
[9] = biological target: T1, Proteasome Macropain subunit MB1; assay: Inhibition of chymotrypsin-like activity of 26S proteasome in human KMS11 cells using […] as substrate after 24 to 48 hrs by luminescence-based assay; type: cell-based; how it was run: as §1

Compound	IC50 [1]	IC50 [2]	IC50 [3]	Activity (KMS-11 [4])	Activity (RPMI-8226 [5])	CC50 (RPMI-8226 [6])	IC50 [7]	CC50 (KMS-11 [8])	IC50 [9]
CCC(=C(c1ccc(OCCN2CCCCCC2)cc1)c1ccc(OCCN2CCCCCC2)cc1)c1cccc(C(=O)NCC(=O)N[C@@H](CCCNC(=N)N)C(=O)N[C@@H](CCCNC(=N)N)C(=O)N[C@@H](CCCNC(=N)N)C(=O)N[C@@H](CCCNC(=N)N)C(N)=O)c1 (X1-GRRRR-NH2)	> 40 µM	> 8 µM							
CCC(=C(c1ccc(OCCN2CCCCCC2)cc1)c1ccc(OCCN2CCCCCC2)cc1)c1cccc(CNC(=O)CN[C@@H](CCCNC(=N)N)C(=O)N[C@@H](CCCNC(=N)N)C(=O)N[C@@H](CCCNC(=N)N)C(=O)N[C@@H](CCCNC(=N)N)C(=O)NC(C)=O)c1	> 40 µM	> 8 µM							
N=C(N)NCCC[C@H](NC(=O)[C@H](CCCNC(=N)N)NC(=O)[C@H](CCCNC(=N)N)NC(=O)[C@H](CCCNC(=N)N)NC(=O)[C@H](CCCNC(=N)N)NC(=O)[C@H](CCCNC(=N)N)NC(=O)[C@H](CCCNC(=N)N)NC(=O)[C@H](CCCNC(=N)N)NC(=O)CN)C(N)=O	> 40 µM	> 8 µM							
CCC(=C(c1ccc(OCCN2CCCCCC2)cc1)c1ccc(OCCN2CCCCCC2)cc1)c1cccc(C(=O)NCC(=O)N[C@@H](CC(C)C)C(=O)N[C@@H](CC(C)C)C(=O)N[C@@H](CC(C)C)C(=O)NCC(=O)NCC(=O)NCC(=O)NCC(N)=O)c1 (X1-GLLLGGGG-NH2)	5 µM	1.1 µM							
CCC(=C(c1ccc(OCCN2CCCCCC2)cc1)c1ccc(OCCN2CCCCCC2)cc1)c1cccc(C(=O)NCC(=O)N[C@@H](CC(C)C)C(=O)N[C@@H](CC(C)C)C(=O)N[C@H](C(=O)N[C@@H](Cc2ccc(O)cc2)C(=O)NCC(=O)NCC(N)=O)C(C)C)c1 (X1-GLLVYGG-NH2)	9.1 µM	0.89 µM							
CCC(=C(c1ccc(OCCN2CCCCCC2)cc1)c1ccc(OCCN2CCCCCC2)cc1)c1cccc(C(=O)NCC(=O)N[C@@H](CC(C)C)C(=O)N[C@@H](CC(C)C)C(=O)N[C@H](C(=O)N[C@@H](Cc2ccc(O)cc2)C(N)=O)C(C)C)c1 (X1-GLLVY-NH2)	26 µM	0.89 µM							
CCC(=C(c1ccc(OCCN2CCCCCC2)cc1)c1ccc(OCCN2CCCCCC2)cc1)c1cccc(CNC(=O)CN[C@@H](CCCNC(=N)N)C(=O)N[C@@H](CCCNC(=N)N)C(=O)N[C@@H](CCCNC(=N)N)C(=O)N[C@@H](CCCNC(=N)N)C(=O)N[C@@H](CCCNC(=N)N)C(=O)N[C@@H](CCCNC(=N)N)C(=O)NC(C)=O)c1	> 40 µM	> 8 µM							
CCC(=C(c1ccc(OCCN2CCCCCC2)cc1)c1ccc(OCCN2CCCCCC2)cc1)c1ccccc1	> 100 µM	1.02 µM	11 µM	Tde	Active	3.6 µM			
CC[C@]1(O)C[C@@H]2CN(CCc3c([nH]c4ccccc34)[C@@](C(=O)OC)(c3cc4c(cc3OC)N(C)[C@H]3[C@@](O)(C(=O)OC)[C@H](OC(C)=O)[C@]5(CC)C=CCN6CC[C@]43[C@@H]65)C2)C1 [VINBLASTINE]	> 40 µM	4.58 µM							
CCC(=C(c1ccc(OCCN2CCCCCC2)cc1)c1ccc(OCCN2CCCCCC2)cc1)c1cccc(CNC(=O)CN[C@@H](CC(C)C)C(=O)N[C@@H](CC(C)C)C(=O)N[C@H](C(=O)N[C@@H](Cc2ccc(O)cc2)C(=O)NC(C)=O)C(C)C)c1	> 40 µM	0.37 µM							
CCC(=C(c1ccc(OCCN2CCCCCC2)cc1)c1ccc(OCCN2CCCCCC2)cc1)c1cccc(C(=O)NCC(=O)N[C@@H](CCCNC(=N)N)C(=O)N[C@@H](CCCNC(=N)N)C(=O)N[C@@H](CCCNC(=N)N)C(=O)N[C@@H](CCCNC(=N)N)C(=O)N[C@@H](CCCNC(=N)N)C(=O)N[C@@H](CCCNC(=N)N)C(=O)N[C@@H](CCCNC(=N)N)C(=O)N[C@@H](CCCNC(=N)N)C(=O)NC(C)=O)c1	9.4 µM	> 40 µM	2.1 µM	Tde	Active	2.7 µM	6 µM	4.5 µM	2.1 µM
CCC(=C(c1ccc(OCCN2CCCCCC2)cc1)c1ccc(OCCN2CCCCCC2)cc1)c1cccc(C(=O)NCC(=O)N[C@@H](CCCNC(=N)N)C(=O)N[C@@H](CCCNC(=N)N)C(=O)N[C@@H](CCCNC(=N)N)C(=O)N[C@@H](CCCNC(=N)N)C(=O)N[C@@H](CCCNC(=N)N)C(=O)N[C@@H](CCCNC(=N)N)C(=O)N[C@@H](CCCNC(=N)N)C(=O)N[C@@H](CCCNC(=N)N)C(N)=O)c1	5.5 µM	> 50 µM	5.7 µM	Tde	Active	4.3 µM	2.4 µM	7.2 µM	6.3 µM
CCC(=C(c1ccc(OCCN2CCCCCC2)cc1)c1ccc(OCCN2CCCCCC2)cc1)c1cccc(C(=O)NCC(=O)N[C@@H](CCCNC(=N)N)C(=O)N[C@@H](CCCNC(=N)N)C(=O)N[C@@H](CCCNC(=N)N)C(=O)N[C@@H](CCCNC(=N)N)C(=O)N[C@@H](CCCNC(=N)N)C(=O)N[C@@H](CCCNC(=N)N)C(N)=O)c1	> 40 µM	> 8 µM							
CCC(=C(c1ccc(OCCN2CCCCCC2)cc1)c1ccc(OCCN2CCCCCC2)cc1)c1cccc(C(=O)NCC(=O)N[C@@H](CC(C)C)C(=O)N[C@@H](CC(C)C)C(=O)N[C@@H](CCC(=O)O)C(N)=O)c1	24 µM	6.1 µM							
Ac-RRRRRRRRG-OH	> 40 µM	> 8 µM							
